# Test results: PMC4576993 (Leukemia, 2011)
# Like-named read-outs stand apart in the source and are kept apart here.
# Columns and labels:
# P-glycoprotein = conditions: cited from earlier work
# bone marrow = conditions: at its MTD, normal mouse model; cited from earlier work
# [1] = type: in vivo, human
# Summary of the method: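 Open-label 3+3-type escalation in cohorts of 3–6, starting at 18 mg/m2 weekly (days 1, 8, 15) or 9 mg/m2 twice weekly (days 1, 4, 8, 11), 28-day cycles, with modified Fibonacci increments. A cohort was expanded to 6 on any DLT. MTD was the level below that with ≥2/6 DLTs. DLT was assessed in cycle 1 through day 29. Toxicity was graded by NCI CTCAE v3.0. One 25% dose reduction was allowed, with supportive care permitted.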
# [2] = test system: phosphorylated H2AX (γH2AX) in peripheral blood blasts; assay: γH2AX in patient peripheral blood blasts by flow cytometry; type: in vivo, human
# Summary of the method: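 Peripheral blood blasts from 10 weekly-schedule patients were sampled on days 1 and 8, predose and 2 h postdose. Ficoll-enriched cells were fixed in 70% ethanol at 4 °C and stained in TBS/4% FBS/0.1% Triton X-100. Primary was anti-phospho-Ser139 H2AX or IgG1 isotype (1:500, 2 h), then Alexa488 anti-mouse (1:200, 1 h) with 5 μg/ml RNase, then 2% formaldehyde. Flow cytometry used […]. %γH2AX-positive was set against isotype overlays.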
# [3] = Renal excretion of vosaroxin and metabolites in urine, 24 h after first dose; type: in vivo, human; conditions: 24 h after first dose, 18 and 27 mg/m^2 weekly, eight patients
# [4] = non-clinical toxicology studies; no reference given; cited from earlier work
# [5] = patients with solid tumors, up to 75 mg/m^2/28-day cycle; cited from earlier work
# [6] = rat tissue distribution studies; no reference given; cited from earlier work
# MV4-11 AML cell line = conditions: in vitro; cited from earlier work
# [7] = twice weekly (n = 31), Grade 1 or 2
# [8] = twice weekly (n = 31), Grade ≥3
# [9] = two patients with CR, weekly schedule
compound,measurement,setting,value
"CN[C@H]1CN(c2ccc3c(=O)c(C(=O)O)cn(-c4nccs4)c3n2)C[C@@H]1OC [vosaroxin, (+)-1,4-dihydro-7-(trans-3-methoxy-4-methylamino-1-pyrrolidinyl)-4-oxo-1-(2-thiazolyl)-1,8-naphthyridine-3-carboxylic acid]",Substrate for P-glycoprotein,P-glycoprotein,not a substrate for P-glycoprotein
same,Bone marrow ablation compared with cytarabine,bone marrow,ablated bone marrow more potently than cytarabine
same,30-day all-cause mortality rate,[1]; 73 treated patients,11%
same,Deaths within 30 days after the first dose,[1]; 73 treated patients,Eight
same,"Abdominal pain, % of patients","[1]; Total (n = 73), All grades",22%
same,"Abdominal pain, No. of patients","[1]; Total (n = 73), All grades",16
same,"Anorexia, No. of patients","[1]; Total (n = 73), All grades",30
same,"Diarrhea, % of patients","[1]; Total (n = 73), All grades",49%
same,"Diarrhea, No. of patients","[1]; Total (n = 73), All grades",36
same,"Nausea, % of patients","[1]; Total (n = 73), All grades",63%
same,"Nausea, No. of patients","[1]; Total (n = 73), All grades",46
same,"Peripheral edema, % of patients","[1]; Total (n = 73), All grades",34%
same,"Peripheral edema, No. of patients","[1]; Total (n = 73), All grades",25
same,"Petechiae, % of patients","[1]; Total (n = 73), All grades",21%
same,"Petechiae, No. of patients","[1]; Total (n = 73), All grades",15
same,"Pleural effusion, % of patients","[1]; Total (n = 73), All grades",22%
same,"Pleural effusion, No. of patients","[1]; Total (n = 73), All grades",16
same,"Pyrexia, % of patients","[1]; Total (n = 73), All grades",29%
same,"Pyrexia, No. of patients","[1]; Total (n = 73), All grades",21
same,"Stomatitis, % of patients","[1]; Total (n = 73), All grades",29%
same,"Stomatitis, No. of patients","[1]; Total (n = 73), All grades",21
same,"Clinical manifestation of QTc prolongation, such as torsades de pointes",[1]; all treated patients,No clinical manifestation of QTc prolongation
same,"Stomatitis duration, range",[1]; cycle 1,5 to 39 days
same,Stomatitis median duration,[1]; cycle 1,15 days
same,Stomatitis median onset,[1]; cycle 1,14 days
same,"Stomatitis onset, range",[1]; cycle 1,3 to 20 days
same,Patients experiencing stomatitis grade 1–2,"[1]; cycle 1, overall",12%
same,Patients experiencing stomatitis grade ≥3,"[1]; cycle 1, overall",15%
same,Patients experiencing stomatitis of any grade,"[1]; cycle 1, overall",27%
same,Treatment-related hepatic or renal dysfunction,[1]; doses up to 90 mg/m^2 weekly and 50 mg/m^2 twice weekly,No grade 3 or greater treatment-related hepatic or renal dysfunction was reported
same,"Time of death after first dose, range",[1]; eight deaths within 30 days,11 to 30 days
same,Dose-limiting toxicity (DLT),"[1]; patients with advanced leukemia, both schedules",stomatitis
same,"Abdominal pain, % of patients",[1]; [7],10%
same,"Abdominal pain, No. of patients",[1]; [7],3
same,"Anorexia, % of patients",[1]; [7],39%
same,"Anorexia, No. of patients",[1]; [7],12
same,"Diarrhea, % of patients",[1]; [7],39%
same,"Diarrhea, No. of patients",[1]; [7],12
same,"Dyspnea, No. of patients",[1]; [7],10
same,"Fatigue, No. of patients",[1]; [7],14
same,"Febrile neutropenia, % of patients",[1]; [7],0%
same,"Febrile neutropenia, No. of patients",[1]; [7],0
same,"Infection (20 individual adverse event terms), No. of patients",[1]; [7],10
same,"Nausea, % of patients",[1]; [7],68%
same,"Nausea, No. of patients",[1]; [7],21
same,"Peripheral edema, % of patients",[1]; [7],29%
same,"Peripheral edema, No. of patients",[1]; [7],9
same,"Petechiae, % of patients",[1]; [7],19%
same,"Petechiae, No. of patients",[1]; [7],6
same,"Pleural effusion, % of patients",[1]; [7],16%
same,"Pleural effusion, No. of patients",[1]; [7],5
same,"Pyrexia, % of patients",[1]; [7],19%
same,"Pyrexia, No. of patients",[1]; [7],6
same,"Stomatitis, % of patients",[1]; [7],19%
same,"Stomatitis, No. of patients",[1]; [7],6
same,"Abdominal pain, % of patients",[1]; [8],3%
same,"Abdominal pain, No. of patients",[1]; [8],1
same,"Anorexia, % of patients",[1]; [8],0%
same,"Anorexia, No. of patients",[1]; [8],0
same,"Diarrhea, % of patients",[1]; [8],3%
same,"Diarrhea, No. of patients",[1]; [8],1
same,"Dyspnea, % of patients",[1]; [8],3%
same,"Dyspnea, No. of patients",[1]; [8],1
same,"Fatigue, % of patients",[1]; [8],0%
same,"Fatigue, No. of patients",[1]; [8],0
same,"Febrile neutropenia, No. of patients",[1]; [8],15
same,"Infection (20 individual adverse event terms), No. of patients",[1]; [8],11
same,"Nausea, % of patients",[1]; [8],3%
same,"Nausea, No. of patients",[1]; [8],1
same,"Peripheral edema, % of patients",[1]; [8],0%
same,"Peripheral edema, No. of patients",[1]; [8],0
same,"Petechiae, % of patients",[1]; [8],3%
same,"Petechiae, No. of patients",[1]; [8],1
same,"Pleural effusion, % of patients",[1]; [8],3%
same,"Pleural effusion, No. of patients",[1]; [8],1
same,"Pyrexia, No. of patients",[1]; [8],4
same,"Stomatitis, % of patients",[1]; [8],19%
same,"Stomatitis, No. of patients",[1]; [8],6
same,Time to recovery of peripheral absolute neutrophil counts to >1×10^9/l,[1]; [9],50 days
same,Time to recovery of platelets to ≥100×10^9/l,[1]; [9],28 days
same,"Abdominal pain, No. of patients","[1]; weekly (n = 42), Grade 1 or 2",11
same,"Diarrhea, % of patients","[1]; weekly (n = 42), Grade 1 or 2",52%
same,"Diarrhea, No. of patients","[1]; weekly (n = 42), Grade 1 or 2",22
same,"Dyspnea, % of patients","[1]; weekly (n = 42), Grade 1 or 2",31%
same,"Fatigue, No. of patients","[1]; weekly (n = 42), Grade 1 or 2",19
same,"Febrile neutropenia, % of patients","[1]; weekly (n = 42), Grade 1 or 2",0%
same,"Febrile neutropenia, No. of patients","[1]; weekly (n = 42), Grade 1 or 2",0
same,"Infection (20 individual adverse event terms), % of patients","[1]; weekly (n = 42), Grade 1 or 2",12%
same,"Infection (20 individual adverse event terms), No. of patients","[1]; weekly (n = 42), Grade 1 or 2",5
same,"Nausea, % of patients","[1]; weekly (n = 42), Grade 1 or 2",57%
same,"Nausea, No. of patients","[1]; weekly (n = 42), Grade 1 or 2",24
same,"Peripheral edema, % of patients","[1]; weekly (n = 42), Grade 1 or 2",36%
same,"Peripheral edema, No. of patients","[1]; weekly (n = 42), Grade 1 or 2",15
same,"Petechiae, % of patients","[1]; weekly (n = 42), Grade 1 or 2",19%
same,"Petechiae, No. of patients","[1]; weekly (n = 42), Grade 1 or 2",8
same,"Pleural effusion, % of patients","[1]; weekly (n = 42), Grade 1 or 2",21%
same,"Pleural effusion, No. of patients","[1]; weekly (n = 42), Grade 1 or 2",9
same,"Pyrexia, No. of patients","[1]; weekly (n = 42), Grade 1 or 2",10
same,"Stomatitis, % of patients","[1]; weekly (n = 42), Grade 1 or 2",10%
same,"Stomatitis, No. of patients","[1]; weekly (n = 42), Grade 1 or 2",4
same,"Abdominal pain, % of patients","[1]; weekly (n = 42), Grade ≥3",2%
same,"Abdominal pain, No. of patients","[1]; weekly (n = 42), Grade ≥3",1
same,"Anorexia, % of patients","[1]; weekly (n = 42), Grade ≥3",2%
same,"Anorexia, No. of patients","[1]; weekly (n = 42), Grade ≥3",1
same,"Diarrhea, % of patients","[1]; weekly (n = 42), Grade ≥3",2%
same,"Diarrhea, No. of patients","[1]; weekly (n = 42), Grade ≥3",1
same,"Dyspnea, % of patients","[1]; weekly (n = 42), Grade ≥3",0%
same,"Dyspnea, No. of patients","[1]; weekly (n = 42), Grade ≥3",0
same,"Fatigue, % of patients","[1]; weekly (n = 42), Grade ≥3",2%
same,"Fatigue, No. of patients","[1]; weekly (n = 42), Grade ≥3",1
same,"Febrile neutropenia, No. of patients","[1]; weekly (n = 42), Grade ≥3",28
same,"Infection (20 individual adverse event terms), No. of patients","[1]; weekly (n = 42), Grade ≥3",22
same,"Nausea, % of patients","[1]; weekly (n = 42), Grade ≥3",0%
same,"Nausea, No. of patients","[1]; weekly (n = 42), Grade ≥3",0
same,"Peripheral edema, % of patients","[1]; weekly (n = 42), Grade ≥3",2%
same,"Peripheral edema, No. of patients","[1]; weekly (n = 42), Grade ≥3",1
same,"Petechiae, % of patients","[1]; weekly (n = 42), Grade ≥3",0%
same,"Petechiae, No. of patients","[1]; weekly (n = 42), Grade ≥3",0
same,"Pleural effusion, % of patients","[1]; weekly (n = 42), Grade ≥3",2%
same,"Pleural effusion, No. of patients","[1]; weekly (n = 42), Grade ≥3",1
same,"Pyrexia, % of patients","[1]; weekly (n = 42), Grade ≥3",2%
same,"Pyrexia, No. of patients","[1]; weekly (n = 42), Grade ≥3",1
same,"Stomatitis, % of patients","[1]; weekly (n = 42), Grade ≥3",12%
same,"Stomatitis, No. of patients","[1]; weekly (n = 42), Grade ≥3",5
same,Patients with grade 3 stomatitis as DLT,[1]; weekly schedule,five
same,Increase in γH2AX,"[2]; day 1, 2 h postdose, patients with blasts ≥5%",1.8 fold
same,Increase in γH2AX,"[2]; day 1, 2 h postdose, patients with bone marrow blasts <5% after treatment",2.6 fold
same,Increase in γH2AX,"[2]; day 8, 2 h postdose, patients with blasts ≥5%",1.7 fold
same,Increase in γH2AX,"[2]; day 8, 2 h postdose, patients with bone marrow blasts <5% after treatment",3.8 fold
same,Patients with increased γH2AX after the first dose,"[2]; weekly schedule, 50 mg/m^2 or higher, 2 h postdose day 1",7 of 10
same,Patients with γH2AX higher than at baseline before treatment on day 8,"[2]; weekly schedule, day 8 predose",9 of 10
same,Average renal excretion of the total dose infused,[3],2.35%
same,Primary adverse effects,[4],myelosuppression and gastrointestinal toxicity
same,Primary DLT,[5],myelosuppression
same,Concentration in bone marrow relative to blood,[6],~ 30 fold
same,Half-maximal (50%) inhibitory concentration (IC50),MV4-11 AML cell line,40.1 ng/mL
same,IC90,MV4-11 AML cell line,1000 nM
